# High-throughput results: PubChem BioAssay, Broad Institute
# In the library only some 3.1% were active in any assay of this set; here they are far more common.
# Cneo AK release – Cryptococcus neoformans cell lysis inducers, primary screen, AK release luminescence, single concentration; C. neoformans lysis, adenylate kinase release luminescence, 4 h; normalised: neutral wells 0, clomiphene wells 100; lysis activity, % at 15 µM; hit rate 0.2% among 360,000;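 active = mean lysis activity across replicates of at least 80%, whatever share of replicates individually reach that level; inactive = mean lysis activity below 80%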
#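 Schedule: static 4 h at 37 °C with compound, 1 h detection; system: C. neoformans cells; benchmarks: Clomiphene as positive control; buffer or medium: fresh YPD medium; measure: luminescence rise reflecting yeast cell lysis; measured by: luminescent adenylate kinase detection reagent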
# Env fusion inh – inhibitors of HIV-1 Env-driven cell-cell fusion, primary screen, HeLa-JRFL effector, CEM21 target cells, luciferase; hit rate 1.1% among 360,000; AID 651610, 2012; inhibition, % at 12.3 µM;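 active = mean replicate inhibition score of at least 50 and every replicate individually at or above 50; inconclusive = only one of the two criteria met; inactive = mean below 50 and not all replicates reaching 50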;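 note: 0% = plate neutral controls and 100% = maraviroc near 300 nM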
# Ecoli rRNA inh – reduced GFP signal of wild-type E. coli, primary screen, bacterial rRNA inhibitor project, GFP/RFP fluorescence, OD600, single point. hit rate 1.6% among 350,000. GFP signal change (wild-type ribosome), % (concentration not given with the values). E. coli WT GFP vs humanized-ribosome RFP mutants, 24 h; stronger effect = lower value; DMSO median 0, no signal -100;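 active = significant combined selectivity score with lowered wild-type GFP, culture density cut under 30%, mutant RFP and density less affected; inactive = any of these conditions unmet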
# miR122 inh – miR-122 Renilla sensor signal increase in Huh7, primary screen, miR-122 inhibitor project, cell-based, single point, plate reader; AID 602342, 2012; Huh7 miR-122 Renilla luciferase sensor, 48 h; neutral wells = 0, positive control = 100; activation (reporter increase), % at 12.5 µM; hit rate 0.3% among 340,000;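 active = mean replicate activation score at least 90 and every replicate individually at or above 90; inconclusive = only one of the two criteria met; inactive = neither criterion met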;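 note: higher luciferase means less miR-122 activity so hits act as miR-122 inhibitors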
# CFTR F508del cor – F508del CFTR correction, initial screen, CFBE line, single point; CFBE cells, YFP halide quenching; stimulated with forskolin plus potentiator P3; % fluorescence drop versus neutral controls; activity (quench increase), % at 7.58 µM; hit rate 0.36% among 350,000; AID 720511, 2013;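 active = mean added fluorescence quench of at least 8% versus neutral control, with both replicates also reaching 8%; inconclusive = only one of the mean or replicate conditions met; inactive = mean below 8% and not both replicates reaching 8%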;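 note: cells transiently co-express mutant CFTR-F508del with the halide-sensitive YFP; corrector assay measuring rescue of mutant channel to the surface after 24 h compound exposure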
# GSIS activator – GLuc luminescence reporter in INS-1E cells, primary screen for activators of glucose-dependent secretion of insulin; hit rate 0.61% among 370,000; INS-1E GLuc reporter insulin secretion, 2-3 h; activation, % at 16.6 µM; AID 743287, 2014;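 active = lowest replicate activation of at least 40%, so every replicate reaches that level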;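 note: 0% = median of neutral control wells and 100% = median of IBMX positive control wells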
# * hit, by the source's call; i = inactive; ? = inconclusive; · = not tested or not shown; [ ] = another dose, or the depositor's remark.
SMILES,Cneo AK release,Env fusion inh,Ecoli rRNA inh,miR122 inh,CFTR F508del cor,GSIS activator
C[C@H](CO)N1C[C@H](C)[C@@H](CN(C)Cc2cccnc2)Oc2ncc(-c3cccc(F)c3)cc2C1=O,1,-65[16.7 µM],-1,-4[16.7 µM],1,27
C[C@@H]1CCCCO[C@@H](CN(C)Cc2ccc(C(F)(F)F)cc2)[C@H](C)CN([C@H](C)CO)C(=O)c2cc(NC(=O)Nc3ccc(C(F)(F)F)cc3)ccc2O1,-2,70*[16.7 µM],-7,-6[16.7 µM],2,4
CC[C@@]12C(=O)N(c3cccc(Br)c3)C(=O)N1[C@H](c1ccc(F)cc1)[C@@H]1C(=O)N(C3CCCCC3)C(=O)[C@@H]12,-1,93*,17,-7,3,-8
O=S1(=O)N[C@H](Cc2ccccc2)COc2cc(N3CCC[C@H]3CO)ccc21,·,·,-13,·,-2,-8
Cc1ccc(OC(=O)c2ccccc2)cc1C,7,7,2,-5,3,8
Cc1noc(C)c1S(=O)(=O)N(C)C[C@H]1Oc2ccc(NC(=O)Nc3ccc4c(c3)OCO4)cc2CC(=O)N([C@H](C)CO)C[C@@H]1C,-1,18[16.7 µM],0,-4[16.7 µM],-2,-11
O=C1c2ccccc2C2=Nc3ccccc3SC(c3cccc(F)c3)C12 (centres undefined),5,-103,·,246*,·,-28
CCOC(=O)c1ccc(N=c2sc(C(=O)OC)cc(=O)n2C2CC2)cc1,-2,-14,·,0,·,23
CC(C)Cc1ccc(S(=O)(=O)Nc2ccc3[nH]c(=O)[nH]c3c2)cc1,-1,14,-25*,-5,-2,-1
C=C1C(=O)C23C(O)C1CCC2C12CCCC(C)(COC(C)=O)C1C(O)C3(O)OC2 (centres undefined),·,-25,10,·,-5,162*
Cc1ccc(N(C)C(=O)CCS(=O)(=O)c2cc3c(cc2Cl)NC(=O)CO3)cc1,0,-11,-3,7,0,0
Cc1cc(C)c(S(=O)(=O)NCc2ccncc2)c(C)c1,3,?,·,118*,·,·
CCC(CO)n1c(=S)[nH]c2cc(OC)c(OC)cc2c1=O (centres undefined),14,-11,-22*,10,-3,9
CC(C)Cn1c(N)c(C(=O)CSc2nc3ccccc3n2C)c(=O)n(C)c1=O,1,5,·,-7,·,·
COc1cc2c(c(OC)c1OC)-c1c(cc3c(c1OC)OCO3)[C@@H](OC(C)=O)[C@H](C)[C@H](C)C2,0,15,-42*,-7,3,15
Cc1ccc(S(=O)(=O)N2CCN(S(=O)(=O)c3ccccc3)C2c2ccc(N(C)C)cc2)cc1 (centres undefined),0,53*,·,6,·,·
COc1ccc(C(=O)c2ccc(OC)c(OC)c2)cc1OC,·,22,·,·,·,·
CCN1CCN(C(=O)c2cnn3c(C(F)F)cc(-c4ccc(C)cc4)nc23)CC1,-2,-21,·,-28,·,·
COc1ccc(S(=O)(=O)Nc2ccc3c(c2)C(=O)N([C@H](C)CO)C[C@@H](C)[C@@H](CN(C)Cc2ccc(C(F)(F)F)cc2)O3)cc1,-3,·,-5,-3[16.7 µM],9.2*,-23
CCCNC(=O)[C@@H]1[C@@H](CO)[C@@H]2Cn3c(ccc(-c4cccc(F)c4)c3=O)[C@H]1N2C(=O)CC,-3,·,0,-3[16.7 µM],2,8
Cc1ccc(OCC(=O)NC(C)c2ccccc2)cc1 (centres undefined),-1,-4,2,-3,0,47*
COc1cccc(/C=N/Nc2nc(N3CCCC3)nc(N3CCCC3)n2)c1O,0,·,-18*,-1,-2,10
O=C(/C=C/c1ccccc1[N+](=O)[O-])OCC(=O)c1ccccc1,·,-13,-22*,·,0,-4
CN(Cc1c(F)cccc1Cl)C(=O)c1ccc(NC(=O)CC2SC(N3CCCCC3)=NC2=O)cc1 (centres undefined),-1,·,-1,·,11*,-63
c1ccc(CSc2nnc([C@@H]3CCCN3)o2)cc1,4,94*,·,-5,·,·
SMILES,Cneo AK release,Env fusion inh,Ecoli rRNA inh,miR122 inh,CFTR F508del cor,GSIS activator
O=C(O)C1CCN(C(=O)CSc2nc3ccccc3c(=O)n2Cc2ccccc2)CC1,1,-20,0,-2,-1,43*
CCOc1ccc(C(O)(CCC(C)C)C(CN2CCOCC2)c2ccccc2)cc1 (centres undefined),2,72*,-23,·,-4,-36
CCC(=O)N1CC[C@H]2[C@H](CO)Nc3ccc(-c4cccc(C#N)c4)cc3[C@H]21,-1,·,-3,-10[16.7 µM],-1,2
Cn1cnc(S(=O)(=O)N[C@H]2C=C[C@@H](CC(=O)NCC3CC3)O[C@H]2CO)c1,0,-9[16.7 µM],-2,-3[16.7 µM],2,1
C[C@@H]1CCCCO[C@H](CN(C)S(=O)(=O)c2ccccc2)[C@H](C)CN([C@H](C)CO)C(=O)c2cc(N(C)C)ccc2O1,33,-29[16.7 µM],-4,18[16.7 µM],0,-17
C[C@@H]1CN([C@H](C)CO)C(=O)c2cc(NC(=O)Nc3ccc(C(F)(F)F)cc3)ccc2O[C@@H](C)CCCCO[C@H]1CN(C)C(=O)Nc1ccc(C(F)(F)F)cc1,4,115*[16.7 µM],1,-14[16.7 µM],1,-4
CSc1ccc(NC(=O)Nc2cccn(Cc3ccccc3)c2=O)cc1,·,3,-30*,·,1,1
Cc1cc(NC(=O)CSc2nccn2-c2cccc(C)c2C)no1,·,-8,-28*,·,1,6
COc1ccc(NS(=O)(=O)c2cc(NC(=O)c3cccs3)ccc2N2CCOCC2)cc1,2,-77,-21,46,5,·
Cc1c(CCOC(=O)c2ccccc2)sc[n+]1Cc1ccccc1,-1,-3,-11,20,·,·
c1ccc(-c2ccc3c(n2)CCCN3Cc2ccccn2)cc1,·,61*,0,·,-2,1
COc1ccc(NC(=O)Nc2cccc3c2O[C@@H](CN(C)S(=O)(=O)c2ccc(OC)cc2)[C@H](C)CN([C@H](C)CO)C3=O)cc1,-5,-30[16.7 µM],-3,-14[16.7 µM],-1,-7
Clc1ccc(-c2nc3c4ccccc4ccn3c2Cc2ccsc2)cc1,·,65*,18,·,1,·
COc1ccc(C(=O)c2ccc(N(C)C)cc2)c(OC)c1,2,·,-8,51,11*,4
CCC(=O)NC[C@@H]1[C@H](c2ccccc2)[C@H](CO)N1C(=O)C1CCC1,0,·,-2,33[16.7 µM],-1,-1
CCOc1cc(N(CC)CC)ccc1/C=C(/C#N)c1nc2ccccc2[nH]1,-3,-132,·,-19,·,·
CC(C)NC(=O)N[C@H]1CC[C@@H](CCNC(=O)C2CC2)O[C@H]1CO,92*,-14[16.7 µM],0,·,0,10
COc1cc(C=C2C(=O)C=CC2=O)ccc1O,·,-190,11,·,-3,52*
Cc1[nH]n(-c2ccccc2)c(=O)c1C(c1cccc([N+](=O)[O-])c1O)c1c(C)[nH]n(-c2ccccc2)c1=O,·,·,-10,·,-1,-22
CCC(=O)N1[C@@H]2c3ccc(C4=CCCC4)c(=O)n3C[C@@H]2[C@@H](CO)[C@@H]1C(=O)NC1CCC1,-4,·,5,3[16.7 µM],1,14
